According to ChEMBL document CHEMBL1129543, “Synthesis and evaluation of N-(phenylacetyl)trifluoromethanesulfonamides as anticonvulsant agents” (J Med Chem, 1996):
Active and inactive are the calls of the source. The rule behind the calls is not given here.

Tests used:
[1] = test system: Mus musculus; experiment: Median toxic dose was evaluated by […] through intraperitoneal administration; format: functional
[2] = species on record: Mus musculus; experiment: Time to peak toxicity was evaluated by Maximal electroshock seizure test in hours; format: functional
[3] = species on record: Rattus norvegicus; experiment: Protective index (TD50/ED50) was determined against scMet induced seizure in rat.; format: functional
Procedure, shortened: (§1)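 Oral dosing in 30% PEG 400: phase IV in mice (0.01 mL/g), phase VI in Sprague-Dawley rats (0.004 mL/g). ED50/TD50 found as in phase II, at the stated time of peak effect. MES current 50 mA in mice, 150 mA in rats. Toxicity by rotorod in mice; positional sense, gait and stance in rats. PI = TD50/ED50.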

[4] = test system: Mus musculus; experiment: Anti-seizure activity was evaluated by Maximal electroshock seizure (MES) test at dose 100 mg/kg after 0.5 hours; +++ denotes antiseizure activity; format: functional, organism-based; parameters: dose 100 mg/kg
Procedure, shortened: (§2)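 Phase I screen in mice: ip injection at 30, 100, 300 and 600 mg/kg in 30% PEG 400 (0.01 mL/g). Test run 0.5 h and 4 h after dosing. 60-Hz AC, 50 mA, via corneal electrodes for 0.2 s. Protection means abolition of hind-leg tonic extension. Scored ++++ to + for activity at 30 to 600 mg/kg.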

[5] = species on record: Mus musculus; experiment: Time to peak activity was evaluated by Maximal electroshock seizure test in hours; format: functional
[6] = test system: Mus musculus; experiment: Median effective dose was evaluated by subcutaneous pentylenetetrazole seizure test through intraperitoneal administration; format: functional
Procedure, shortened: (§3)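 Phase II in mice, ip dosing in 30% PEG 400. Groups of 6-12 mice per dose until at least three points fall in 10-90% protection. […] MES: 50 mA, 0.2 s corneal. scMet: pentylenetetrazol 85 mg/kg sc.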

[7] = test system: Mus musculus; experiment: Anti-seizure activity was evaluated by Subcutaneous pentylenetetrazole seizure test at dose 100 mg/kg after 4.0 hours; +++ denotes antiseizure activity; format: functional, organism-based; parameters: dose 100 mg/kg
Procedure, shortened: (§4)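 Phase I screen in mice: ip dosing at 30, 100, 300 and 600 mg/kg in 30% PEG 400, read 0.5 h and 4 h after. Pentylenetetrazol given sc at CD97 (85 mg/kg). Protection means no clonic spasm of at least 5 s over 30 min. Scored ++++ to + for 30 to 600 mg/kg.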

[8] = test system: Mus musculus; experiment: Anti-seizure activity was evaluated by Neurologic toxicity (rotarod test) at dose 600 mg/kg after 0.5 hours; + denotes neurotoxicity; format: functional, organism-based; parameters: dose 600 mg/kg
Procedure, shortened: (§5)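 Phase I neurotoxicity in mice by rotorod ataxia test. Compound given ip at 30, 100, 300 or 600 mg/kg in 30% PEG 400, read 0.5 h and 4 h after. Scored ++++ to + for toxicity at 30 to 600 mg/kg; - means no toxicity.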

[9] = species on record: Rattus norvegicus; experiment: Protective index (TD50/ED50) was determined against MES induced seizure in rat.; format: functional; procedure, shortened: as §1
[10] = test system: Mus musculus; experiment: Median effective dose was evaluated by Maximal electroshock seizure test through intraperitoneal administration; format: functional; settings: ip; procedure, shortened: as §3
[11] = test system: Mus musculus; experiment: Anti-seizure activity was evaluated by Neurologic toxicity (rotarod test) at dose 600 mg/kg after 4.0 hours; + denotes neurotoxicity; format: functional, organism-based; parameters: dose 600 mg/kg; procedure, shortened: as §5
[12] = test system: Mus musculus; experiment: Anti-seizure activity was evaluated by Subcutaneous pentylenetetrazole seizure test at dose 600 mg/kg after 0.5 hours; + denotes neurotoxicity; format: functional, organism-based; parameters: dose 600 mg/kg; procedure, shortened: as §4
[13] = test system: Mus musculus; experiment: Anti-seizure activity was evaluated by Neurologic toxicity (rotarod test) at dose 300 mg/kg after 4.0 hours; ++ denotes antiseizure activity; format: functional, organism-based; parameters: dose 300 mg/kg; procedure, shortened: as §5
[14] = test system: Mus musculus; experiment: Anti-seizure activity was evaluated by Maximal electroshock seizure (MES) test at dose 300 mg/kg after 0.5 hours; ++ denotes antiseizure activity; format: functional, organism-based; parameters: dose 300 mg/kg; procedure, shortened: as §2
[15] = test system: Mus musculus; experiment: Anti-seizure activity was evaluated by Subcutaneous pentylenetetrazole seizure test at dose 100 mg/kg after 0.5 hours; +++ denotes antiseizure activity; format: functional, organism-based; parameters: dose 100 mg/kg; procedure, shortened: as §4
[16] = test system: Rattus norvegicus; experiment: Median Effective dose was evaluated by Subcutaneous pentylenetetrazole seizure test in Rats by oral administration; format: functional
[17] = test system: Mus musculus; experiment: Inhibition of seizures induced in mice by a convulsant dose of strychnine through ip administration; format: functional
Procedure, shortened: (§6)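 Phase V differentiation in mice: test drug given ip at time of peak therapeutic effect, then the CD₉₇ of each convulsant (picrotoxin, bicuculline, strychnine) given ip as a 0.5% solution; observation 30 min for bicuculline and strychnine, 45 min for picrotoxin. Drug in 30% PEG 400, 0.01 mL/g. ED₅₀ with 95% confidence intervals from ≥3 points in the 10-90% protection range, groups of 6-12 mice.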

[18] = test system: Rattus norvegicus; experiment: Time to peak effect in Rats was evaluated by Subcutaneous pentylenetetrazole seizure test in hours by oral administration; format: functional
Procedure, shortened: (§7)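 Oral dosing in 30% PEG 400: phase IV in mice (0.01 mL/g), phase VI in Sprague-Dawley rats (0.004 mL/g). ED50/TD50 found as in phase II, at the stated time of peak effect. MES current 50 mA in mice, 150 mA in rats. PTZ sc 85 mg/kg in mice, 70 mg/kg in rats. Toxicity by rotorod in mice; positional sense, gait and stance in rats. PI = TD50/ED50.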

[19] = test system: Rattus norvegicus; experiment: Time to peak effect in Rats was evaluated by Maximal electroshock seizure (MES) test in hours by oral administration; format: functional; procedure, shortened: as §7
[20] = test system: Mus musculus; experiment: Time to peak effect in mice was evaluated by Maximal electroshock seizure (MES) test in hours by oral administration; format: functional; procedure, shortened: as §7
[21] = test system: Mus musculus; experiment: Time to peak effect in mice was evaluated by Neurologic toxicity (rotarod test) in hours by oral administration; format: functional
Procedure, shortened: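 Oral dosing in mice in 30% PEG 400 (0.01 mL/g). Neurologic deficit was scored by the rotorod ataxia test, and the time of peak effect was given in hours.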

[22] = test system: Mus musculus; experiment: Time to peak effect in mice was evaluated by Subcutaneous pentylenetetrazole seizure test in hours by oral administration; format: functional; procedure, shortened: as §7
[23] = test system: Mus musculus; experiment: Inhibition of seizures induced in mice by a convulsant dose of bicuculline through ip administration; format: functional; procedure, shortened: as §6
[24] = test system: Rattus norvegicus; experiment: Time to peak effect in Rats was evaluated by Neurologic toxicity (rotarod test) in hours by oral administration; format: functional
[25] = species on record: Mus musculus; experiment: Median hypnotic dose was evaluated by loss of righting reflex; format: functional
[26] = test system: Mus musculus; experiment: Median Effective dose was evaluated by Subcutaneous pentylenetetrazole seizure test in mice by oral administration; format: functional
[27] = test system: Rattus norvegicus; experiment: Median Effective dose was evaluated by Subcutaneous pentylenetetrazole seizure test in Rats by oral administration up to 800 mg/kg;d= no protection; format: functional, organism-based; parameters: dose 800 mg/kg; procedure, shortened: as §7
[28] = test system: Mus musculus; experiment: Median lethal dose was evaluated by mortality after 24 hr through ip injection administration; format: functional
Procedure, shortened: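 Mice were dosed ip in 30% PEG 400. Mortality was scored 24 h after injection in groups of eight. The 24-h LD₅₀ was derived as for the ED₅₀/TD₅₀, with 95% confidence intervals.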

[29] = test system: Mus musculus; experiment: Median Effective dose was evaluated by Subcutaneous pentylenetetrazole seizure test in mice by oral administration; c=No protection up to 300 mg/kg; format: functional, organism-based; parameters: dose 300 mg/kg; procedure, shortened: as §7
[30] = test system: Rattus norvegicus; experiment: […] was evaluated by […] by oral administration up to 3000 mg/kg; format: functional, organism-based; parameters: dose 3000 mg/kg
[31] = test system: Mus musculus; experiment: Inhibition of seizures induced in mice by a convulsant dose of up to 100 mg/kg; format: functional, organism-based; parameters: dose 100 mg/kg
Procedure, shortened: (§8)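 Convulsant (bicuculline, picrotoxin, strychnine or PTZ) given at CD97 as a 0.5% solution. Observed 30 min (45 min for picrotoxin). PI uses ip mouse TD50.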

[32] = test system: Rattus norvegicus; experiment: Median Effective dose was evaluated by Maximal electroshock seizure (MES) test in Rats by oral administration; format: functional
[33] = test system: Mus musculus; experiment: Median effective dose was evaluated by subcutaneous pentylenetetrazole seizure test through up to 300 mg/kg; g=no protection up to 33 mg/kg; format: functional, organism-based
[34] = test system: Mus musculus; experiment: […] was evaluated by Neurologic toxicity (rotarod test) in mice by oral administration; format: functional; procedure, shortened: as §7
[35] = test system: Mus musculus; experiment: Inhibition of seizures induced in mice by a convulsant dose of strychnine through ip administration; f=No protection up to 100 mg/kg; format: functional, organism-based; parameters: dose 100 mg/kg; procedure, shortened: as §8
[36] = test system: Mus musculus; experiment: Inhibition of picrotoxin-induced seizures in mice by ip administration at 55-100 mg/kg (g= Maximum 62.5% protection); format: functional, organism-based; procedure, shortened: as §6
[37] = test system: Mus musculus; experiment: Median Effective dose was evaluated by Maximal electroshock seizure (MES) test in mice by oral administration; format: functional

Compound	TD50 [1]	TPE [2]	PI [3]	TPE [5]	ED50 [6]	Activity [8]	PI [9]	ED50 [10]	TPE [18]	TPE [19]	TPE [20]	TPE [21]	TPE [22]	TPE [24]	HD50 [25]	also measured
O=C(Cc1ccc(Br)cc1)NS(=O)(=O)C(F)(F)F	291 mg/kg	2	5.3	4	55 mg/kg	Antiseizure activity	13	23 mg/kg								Activity [4]: Antiseizure activity; Activity [7]: Antiseizure activity; Activity [11]: Antiseizure activity; Activity [12]: Antiseizure activity
O=C(Cc1ccc(Cl)cc1)NS(=O)(=O)C(F)(F)F	206 mg/kg	4	4.2	4	49 mg/kg	Antiseizure activity	27	7.6 mg/kg								Activity [13]: Antiseizure activity; Activity [14]: Antiseizure activity; Activity [15]: Antiseizure activity
CCCC(CCC)C(=O)O [VALPROIC ACID]		0.25		0.25	149 mg/kg				0.5 h	0.5 h	1 h	2 h	1 h	1 h	885 mg/kg	ED50 [16]: 180 mg/kg; ED50 [17]: 387 mg/kg; ED50 [23]: 360 mg/kg; ED50 [26]: 388 mg/kg
O=C1NC(=O)C(c2ccccc2)(c2ccccc2)N1 [PHENYTOIN]		2		2					4 h	4 h	2 h	2 h	2 h	0.5 h	178 mg/kg	ED50 [27]: inactive; LD50 [28]: 230 mg/kg; ED50 [29]: inactive; TD50 [30]: inactive; ED50 [31]: inactive; ED50 [32]: 30 mg/kg; ED50 [33]: inactive; TD50 [34]: 87 mg/kg; ED50 [35]: inactive; ED50 [36]: Active; ED50 [37]: 9 mg/kg
